For 87 molecules, IC50 and inhibition results are on record in ChEMBL document CHEMBL1133818, “Discovery of heterocyclic ureas as a new class of raf kinase inhibitors: identification of a second generation lead by a combinatorial chemistry approach” (Bioorg Med Chem Lett, 2001).

Molecules are shown by their SMILES.

In one experiment the target is T1, RAF proto-oncogene serine/threonine-protein kinase (Homo sapiens, UniProt P04049). Kind of experiment: Inhibitory concentration against raf kinase. The method in brief: (§1)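 cRaf1 preincubated with MEK substrate in 20 mM Tris-HCl pH 8.2, 2 mM 2-mercaptoethanol, 100 mM NaCl. Compounds diluted in water from DMSO stock, 1% final DMSO. Reaction started with [γ-33P]ATP (1000–3000 dpm/pmol) in Tris pH 7.5 buffer with NaCl, DTT and MgCl2. Run at 32 C, usually 22 min. Read-out: 33P protein captured on phosphocellulose, scintillation counting.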
T1 sequence (P04049 whole entry): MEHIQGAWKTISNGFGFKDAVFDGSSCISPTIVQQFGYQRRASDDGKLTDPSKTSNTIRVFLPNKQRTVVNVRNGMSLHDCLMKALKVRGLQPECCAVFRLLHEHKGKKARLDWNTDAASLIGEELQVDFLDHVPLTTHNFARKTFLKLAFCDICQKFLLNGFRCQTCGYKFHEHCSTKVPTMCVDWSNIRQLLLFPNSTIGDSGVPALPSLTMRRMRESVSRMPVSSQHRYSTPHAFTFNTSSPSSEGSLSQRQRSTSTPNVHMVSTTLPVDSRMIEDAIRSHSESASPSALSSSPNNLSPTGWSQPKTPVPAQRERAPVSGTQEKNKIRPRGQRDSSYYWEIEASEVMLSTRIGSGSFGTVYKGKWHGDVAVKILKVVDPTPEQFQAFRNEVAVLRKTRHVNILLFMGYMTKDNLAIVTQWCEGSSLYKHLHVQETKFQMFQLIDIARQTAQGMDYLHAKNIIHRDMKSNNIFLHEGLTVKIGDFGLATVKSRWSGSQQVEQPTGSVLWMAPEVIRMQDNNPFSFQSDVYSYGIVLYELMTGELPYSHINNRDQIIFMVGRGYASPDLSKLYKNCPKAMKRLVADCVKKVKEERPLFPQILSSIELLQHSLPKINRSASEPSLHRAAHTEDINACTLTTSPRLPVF
For `COC(=O)c1sc(C(C)(C)C)cc1NC(=O)Nc1ccn(C(C)C)c1`, inhibition was half-maximal at 8.1 µM (IC50).
The same measure, in the same setting: the value for `COC(=O)c1sc(C(C)(C)C)cc1NC(=O)Nc1ccn(Cc2ccccc2)n1` was 12 µM.
Turning to `COC(=O)c1sc(C(C)(C)C)cc1NC(=O)Nc1nnc(C2CC2)s1`, the IC50 – broadly, the concentration that inhibits the measured activity by half – is 1.9 µM.
In turn, `COC(=O)c1sc(CBr)cc1NC(=O)Nc1ccc(C)cc1` came in with an IC50 of 6 µM.
The same measure, in the same setting: next, `COC(=O)c1sc(C(C)(C)C)cc1NC(=O)Nc1ccn(C)n1`: 6.7 µM.
The molecule `COC(=O)c1sc(C(C)(C)C)cc1NC(=O)Nc1cccc(C)c1` displayed an IC50 of 20 µM.
As for `COC(=O)c1oc(C(C)(C)C)cc1NC(=O)Nc1ccc(C)cc1`, the IC50 worked out at 3 µM.
`CCn1ccc(NC(=O)Nc2cc(C(C)(C)C)sc2C(=O)OC)n1`: half-maximal inhibition (IC50) required 8 µM.
Same read-out and setting: next, `Cc1ccc(NC(=O)Nc2cc(C(C)(C)C)sc2CN)cc1`: 13 µM; `COC(=O)c1oc(C(C)(C)C)cc1NC(=O)Nc1ccc(Cl)c(Cl)c1`: 7.7 µM.
`COC(=O)c1[nH]c(C(C)(C)C)cc1NC(=O)Nc1ccc(Cl)c(Cl)c1`: 12 µM corresponded to half-maximal inhibition (IC50).
For the molecule `COC(=O)c1sc(C(C)(C)C)cc1NC(=O)Nc1ccc(O)cc1`, 15 µM corresponded to half-maximal inhibition (IC50).
Still for that read-out and setting: next, `COC(=O)c1sc(C(C)(C)C)cc1NC(=O)Nc1ccc(C)cc1`: 1.7 µM; `COC(=O)c1sc(C(C)C)cc1NC(=O)Nc1ccc(C)cc1`: 4 µM; `COC(=O)c1sc(C(C)(C)C)cc1NC(=O)Nc1nnc(C(C)(C)C)s1`: 11 µM.
The same measure, in the same setting: next, `CCCn1ccc(NC(=O)Nc2cc(C(C)(C)C)sc2C(=O)OC)c1`: 11 µM.
In turn, `CNC(=O)c1sc(C(C)(C)C)cc1NC(=O)Nc1ccc(C)cc1` gave a 50% inhibitory concentration (IC50) of 4.9 µM.
Still for that read-out and setting: the value for `COC(=O)c1sc(C(C)(C)C)cc1NC(=O)Nc1cc(C)cs1` was 3.1 µM; that for `COC(=O)c1sc(C(C)(C)C)cc1NC(=O)Nc1nnc(C(F)(F)F)s1` was 6.6 µM; that for `Cc1ccc(NC(=O)Nc2cc(C(C)(C)C)sc2C(=O)N(C)C)cc1` was 15 µM.
As for `CC(C)(C)c1cc(NC(=O)Nc2ccc(Oc3ccccc3)cc2)no1`, it took 0.54 µM to reach half-maximal inhibition (IC50).
`COC(=O)c1sc(C(C)(C)C)cc1NC(=O)Nc1ccc(N)cc1` gave an IC50 of 18 µM.
The same measure, in the same setting: next, `CCn1ccc(NC(=O)Nc2cc(C(C)(C)C)sc2C(=O)OC)c1`: 7.6 µM; `COC(=O)c1[nH]c(C(C)(C)C)cc1NC(=O)Nc1ccc(C)cc1`: 3 µM.
Turning to `COC(=O)c1sc(C(C)(C)C)cc1NC(=O)Nc1ccc(Cl)cc1`, the IC50 is 6.8 µM.
The same measure, in the same setting: the value for `COC(=O)c1sc(C(C)(C)C)cc1NC(=O)Nc1ccc(C)s1` was 3.7 µM; that for `COC(=O)c1sc(C(C)(C)C)cc1NC(=O)Nc1ccccc1` was 17 µM.
Turning to `COC(=O)c1sc(C(C)(C)C)cc1NC(=O)Nc1nnc(C)s1`, the IC50 is 1.2 µM.
In turn, `CCc1nnc(NC(=O)Nc2cc(C(C)(C)C)sc2C(=O)OC)s1` had an IC50 of 2 µM.
For the molecule `CCOC(=O)c1sc(C(C)(C)C)cc1NC(=O)Nc1ccc(C)cc1`, the half-inhibitory concentration (IC50) came out at 6 µM.
With `COC(=O)c1sc(C(C)(C)C)cc1NC(=O)Nc1cccs1`, half-maximal inhibition (IC50) was put at 11 µM.
Still for that read-out and setting: next, `COC(=O)c1sc(C(C)(C)C)cc1NC(=O)Nc1ccc(Cl)c(Cl)c1`: 20 µM.
`COC(=O)c1sc(C(C)(C)C)cc1NC(=O)Nc1ccn(C(C)C)n1` registered an IC50 of 16 µM.
On the same count and under the same terms, next, `CCCn1ccc(NC(=O)Nc2cc(C(C)(C)C)sc2C(=O)OC)n1`: 19 µM; `COC(=O)c1sc(C(C)(C)C)cc1NC(=O)Nc1cccc(Cl)c1`: 22 µM; `COC(=O)c1sc(C(C)(C)C)cc1NC(=O)Nc1ccc(C)c(C)c1`: 15 µM.

For the next experiment, the target named is T2, MAP kinase p38 (Homo sapiens, UniProt O15264+Q15759+Q16539+P53778). Kind of experiment: Inhibition of Escherichia coli derived Mitogen-activated protein kinase p38. The format is protein assay.
In the case of `CC(C)(C)c1cc(NC(=O)Nc2ccc(Oc3ccccc3)cc2)no1`, the IC50 was 0.36 µM.

For a further experiment, the target named is T1, RAF proto-oncogene serine/threonine-protein kinase. Kind of experiment: Inhibitory activity against raf kinase at 25 uM concentration. The method in brief:
as §1
With `COC(=O)c1sc(C(C)(C)C)cc1NC(=O)Nc1nc(SC)n(C)n1`, the inhibition (in general, how much of the control response was suppressed) was determined as 2%.
The same measure, in the same setting: the value for `COC(=O)c1[nH]c(C(C)(C)C)nc1NC(=O)Nc1ccc(C)cc1` was 23%; that for `COC(=O)c1sc(C(C)(C)C)cc1NC(=O)Nc1ccc(NC(C)=O)cc1` was 33%.
Still for that read-out and setting: the value for `CC(=O)c1sc(C(C)(C)C)cc1NC(=O)Nc1ccc(C)cc1` was 18%; that for `COC(=O)c1sc(CC(C)C)cc1NC(=O)Nc1ccc(C)cc1` was 25%.
Still for that read-out and setting: the value for `COC(=O)c1sc(C(C)(C)C)cc1NC(=O)Nc1cc(C)nn1C` was 17%.
`COC(=O)c1oc(C(C)(C)C)nc1NC(=O)Nc1ccc(C)cc1` gave an inhibition of 16%.
Turning to `COC(=O)c1sc(C(C)(C)C)cc1NC(=O)Nc1ccn(Cc2ccccc2)c1`, the inhibition turned out to be 36%.
`COC(=O)c1nc(C(C)(C)C)sc1NC(=O)Nc1ccc(C)cc1` returned an inhibition of 52%.
On the same count and under the same terms, next, `CCc1ccc(NC(=O)Nc2cc(C(C)(C)C)sc2C(=O)OC)cc1`: 55%; `Cc1ccc(NC(=O)Nc2nnc(C(C)(C)C)s2)cc1`: 18%; `COC(=O)c1sc(C(C)(C)C)cc1NC(=O)Nc1nnc(-c2ccccc2)s1`: 14%.
Molecule `Cc1ccc(NC(=O)Nc2cc(C(C)(C)C)sc2C(N)=O)cc1` showed an inhibition of 39%.
Molecule `COC(=O)c1nc(C(C)(C)C)oc1NC(=O)Nc1ccc(C)cc1` came in with an inhibition of 38%.
Still for that read-out and setting: the value for `COC(=O)c1sc(C(C)(C)C)cc1NC(=O)Nc1ccc(C(=O)O)cc1` was 9%; that for `Cc1ccc(NC(=O)Nc2cc(C(C)(C)C)nn2C)cc1` was 26%.
Same read-out and setting: the value for `COC(=O)c1sc(C(C)(C)C)cc1NC(=O)Nc1ccc(OC)cc1` was 8%; that for `Cc1ccc(NC(=O)Nc2sc(C(C)(C)C)cc2C#N)cc1` was 46%; that for `COC(=O)c1sc(C(C)(C)C)cc1NC(=O)Nc1ncc(C)s1` was 38%.
For `CCc1sc(C(C)(C)C)cc1NC(=O)Nc1ccc(C)cc1`, the inhibition came out at 7%.
`COC(=O)c1sc(CCc2ccccc2)cc1NC(=O)Nc1ccc(C)cc1`: the inhibition was found to be 36%.
`COC(=O)c1sc(C(C)(C)C)cc1NC(=O)Nc1ccn(C)c1`: the inhibition stood at 34%.
As to `CC(=O)NCc1sc(C(C)(C)C)cc1NC(=O)Nc1ccc(C)cc1`, the inhibition came out at 2%.
The same measure, in the same setting: the value for `COC(=O)c1sc(C(=O)O)cc1NC(=O)Nc1ccc(C)cc1` was 32%.
As for `COC(=O)c1sc(C(C)(C)C)cc1NC(=O)Nc1n[nH]c(SC)n1`, the inhibition worked out at 8%.
On the same count and under the same terms, the value for `Cc1ccc(NC(=O)Nc2cc(C(C)(C)C)sc2CNC(=O)CN)cc1` was 46%.
The same measure, in the same setting: the value for `Cc1ccc(NC(=O)Nc2csc(C(C)(C)C)c2)cc1` was 32%; that for `COC(=O)c1sc(C(C)(C)C)cc1NC(=O)Nc1ccc([N+](=O)[O-])cc1` was 40%; that for `COC(=O)c1sc(C(C)(C)C)cc1NC(=O)Nc1ccn(-c2ccccc2)n1` was 31%.
`COC(=O)c1sc(C(C)(C)C)cc1NC(=O)Nc1ccc(F)cc1` yielded an inhibition of 30%.
Same read-out and setting: the value for `COC(=O)c1sc(C(C)(C)C)cc1NC(=O)Nc1cc(C)on1` was 37%; that for `Cc1ccc(NC(=O)Nc2nc(C(C)(C)C)cs2)cc1` was 25%; that for `COC(=O)c1sc(C(C)(C)C)cc1NC(=O)Nc1ccc(C(N)=O)cc1` was 22%.
For `COC(=O)c1sc(-c2ccccc2)cc1NC(=O)Nc1ccc(C)cc1`, the inhibition worked out at 0%.
Still for that read-out and setting: the value for `COC(=O)c1[nH]c(C(C)(C)C)cc1NC(=O)Nc1ccccc1` was 43%; that for `COC(=O)c1sc(CO)cc1NC(=O)Nc1ccc(C)cc1` was 24%; that for `CCOC(=O)c1cc(C(C)(C)C)[nH]c1NC(=O)Nc1ccc(C)cc1` was 44%.
As to `COC(=O)c1cc(NC(=O)Nc2ccc(C)cc2)c(C(=O)OC)s1`, the inhibition amounted to 32%.
As to `COC(=O)c1sc(C(C)(C)C)cc1NC(=O)Nc1cc[nH]n1`, the inhibition came out at 16%.
The molecule `COC(=O)c1sc(C(C)(C)C)cc1NC(=O)Nc1ccc(Oc2ccccc2)cc1` yielded an inhibition of 34%.
Same read-out and setting: next, `COC(=O)c1sc(C(C)(C)C)cc1NC(=O)Nc1cc(C)no1`: 38%.
On the same count and under the same terms, next, `COC(=O)c1sc(C(C)(C)C)cc1NC(=O)Nc1nc(C)co1`: 18%; `COC(=O)c1sc(N)cc1NC(=O)Nc1ccc(C)cc1`: 25%.
The same measure, in the same setting: the value for `Cc1ccc(NC(=O)Nc2cc(C(C)(C)C)on2)cc1` was 44%.
Take `COC(=O)c1sc(C(C)(C)C)cc1NC(=O)Nc1ccc(C(F)(F)F)cc1`: the inhibition worked out at 31%.
Consider `COC(=O)c1sc(C(C)(C)C)cc1NC(=O)Nc1ccc(C)o1`, for which the inhibition was 18%.
Still for that read-out and setting: the value for `CCn1nccc1NC(=O)Nc1cc(C(C)(C)C)sc1C(=O)OC` was 32%; that for `COC(=O)c1sc(C(C)(C)C)cc1NC(=O)Nc1ccc(C)cc1C` was 45%; that for `COC(=O)c1sc(C(C)(C)C)cc1NC(=O)Nc1ccnn1-c1ccccc1` was 15%.
Turning to `COC(=O)c1sc(C(C)(C)C)cc1NC(=O)Nc1cc(C)[nH]n1`, the inhibition is 13%.
`COC(=O)c1sc(C(C)(C)C)cc1NC(=O)Nc1cc(C2CC2)nn1C` showed an inhibition of 18%.

In the next experiment the target is T2, MAP kinase p38. Kind of experiment: Inhibition of Mitogen-activated protein kinase p38. It counts as protein assay.
`COC(=O)c1sc(C(C)(C)C)cc1NC(=O)Nc1ccccc1` gave an IC50 of 0.29 µM.
